Screens from PubChem BioAssay.
PG9 binder = PG9 antibody binding by small molecule | TR-FRET gp120-PG9 antibody binding | inhibition, % at 6.7 µM | hit rate 0.43% among 360,000; in the data active = inhibition above about 8.5%
NR1D1 modulator = modulates human Rev-erb alpha binding to DNA; activity, % at 10 µM; Rev-erbα–FITC-DNA binding, fluorescence polarization, 90 min; hit rate 0.79% among 370,000; P20393;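 active = activity above about 14%, limit read from the data; passing the limit was not always enough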;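 also: 0% = DMSO wells with 35 nM protein and 100% = DMSO wells with 750 nM protein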
Target sequence (P20393 whole entry, looked up): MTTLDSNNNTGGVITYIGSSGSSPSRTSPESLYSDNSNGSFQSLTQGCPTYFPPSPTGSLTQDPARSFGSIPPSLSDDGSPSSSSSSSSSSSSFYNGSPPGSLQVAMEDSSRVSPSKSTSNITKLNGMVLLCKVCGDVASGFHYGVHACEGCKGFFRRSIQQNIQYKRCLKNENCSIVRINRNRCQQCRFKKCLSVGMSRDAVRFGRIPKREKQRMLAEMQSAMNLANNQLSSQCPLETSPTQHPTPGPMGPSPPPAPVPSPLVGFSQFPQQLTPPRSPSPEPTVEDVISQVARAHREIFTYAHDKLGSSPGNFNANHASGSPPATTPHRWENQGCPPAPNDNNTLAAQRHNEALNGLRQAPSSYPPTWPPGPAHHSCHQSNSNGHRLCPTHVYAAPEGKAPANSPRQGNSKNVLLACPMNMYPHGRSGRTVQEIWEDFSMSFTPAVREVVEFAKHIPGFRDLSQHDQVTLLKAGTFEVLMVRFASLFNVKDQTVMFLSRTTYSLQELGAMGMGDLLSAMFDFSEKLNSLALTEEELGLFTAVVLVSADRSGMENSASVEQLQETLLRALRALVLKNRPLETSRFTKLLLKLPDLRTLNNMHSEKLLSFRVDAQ
TAG inh = triacylglycerol accumulation inhibition; H9c2 cells, Nile Red lipid (TAG) fluorescence; cells loaded with 200 µM oleic acid; inhibition, % at 12.5 µM; hit rate 0.66% among 230,000; AID 651582;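 active = pattern-corrected inhibition of lipid staining of at least 50% with the nuclear-stain viability signal not falling by more than 50%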;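 also: 0% = DMSO wells and 100% = triacsin C control wells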
iPSC survival up = increases survival of single human iPS cells; survival enhancement, % at 20 µM; AID 602274; hiPSC single-cell survival, ATPlite luminescence; 100% = ROCK inhibitor wells, 0% = DMSO; hit rate 0.044% among 360,000; in the data active = survival enhancement above about 18%;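 also: cells exposed to compounds for 16 hours before the ATP read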
MIN6 prolif = MIN6 beta-cell proliferation induction; proliferation, % at 10 µM; hit rate 0.29% among 330,000; MIN6 cells proliferation, ATPlite luminescence, 48 h; cells starved in 0.2% serum; 100% = growth in 10% serum;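 active = compounds whose signal lies at least 3.5 SD above the mean of all wells on their plate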;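 also: 0% = DMSO-treated cells in low-serum medium and 100% = 10% serum control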
T cruzi inh = T. cruzi replication inhibition; T. cruzi beta-gal in NIH3T3, luminescence, 90 h; inhibition, % (no concentration beside the values); hit rate 1.4% among 300,000;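 active = mean inhibition across valid replicates above about 55%, limit read from the data; inconclusive = mean below that limit but half or more replicates reach it; inactive = mean below it, under half of replicates reach it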;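 also: signal also drops with host cell toxicity which is not excluded here; 0% = plate median of DMSO wells and 100% = zero luminescence signal; higher percent means less beta-gal luminescence so fewer parasites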
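Incubation – ≥90 h infection period, 3 h prior cell attachment · System – NIH/3T3 fibroblasts plus reporter T. cruzi · Doses – compound pinned at 50 nL/well, DMSO · Read-out basis – percent inhibition of parasite-derived β-gal signal · Signal – luminescent β-galactosidase signal after 60 min lysis · Also added – 5000 T. cruzi trypomastigotes/well · Medium – Low-serum DMEM with 2% FBS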
The depositor's hits bear a star; ? = inconclusive; . = no result given. This is a sample that favours compounds with a hit; in the whole collection about 2.9% have one here.

SMILES | PG9 binder | NR1D1 modulator | TAG inh | iPSC survival up | MIN6 prolif | T cruzi inh
COc1ccc(CCNC(=O)CSc2ccc3nnc(CCNC(=O)c4ccccc4)n3n2)cc1OC | -1 | 0 | 5 | 1 | -3 | 0
Cc1cc(NC(=O)CCS(=O)(=O)c2nc(-c3ccccc3)cc(C(F)(F)F)n2)no1 | -1 | 1 | 25 | -6 | -4 | .
CCc1ccc(N/C(SCc2cccc(F)c2)=C(/C#N)C(=O)NCc2ccco2)cc1 | -1 | -7 | . | -2 | -6 | 57*
CCC(CO)NCc1ccc(-c2ccccc2)cc1 (centres undefined) | 2 | -3 | . | -1 | 0 | 30
COc1ccc(NC(=O)CSc2nc3cccnc3n2C)cc1 | 1 | -3 | -11 | 0 | -4 | 3
CN(C)CC(=O)Nc1cc(C(F)(F)F)ccc1Cl | 0 | 0 | 3 | 0 | -3 | -5
O=C(Nc1cccc(S(=O)(=O)N2CCOCC2)c1)c1cn(-c2ccccc2)nc1-c1ccc(F)cc1 | -1 | 0 | . | 1 | -4 | 57*
CN(C)CC(CCC(CN(C)C)C(=O)c1ccccc1)C(=O)c1ccccc1 (centres undefined) | . | . | 107 | 4 | . | 71*
COc1ccccc1C(=O)Nc1ccc(S(=O)(=O)N2CCCC2)cc1 | 3 | -2 | . | -2 | 0 | 2
Cc1c(C(=O)N/N=C/c2ccc(N3CCOCC3)cc2)nc2ccccn12 | -5 | -2 | -12 | -1 | -2 | -3
Cc1cccc(/C=C/C(=O)c2ccc([N+](=O)[O-])o2)c1 | -1 | 5 | 35 | -2 | -7 | 41
Cc1ccc(S(=O)(=O)N2CCOCC2)cc1NC(=O)C1=NN(c2ccccc2)C(=O)CC1 | -1 | 0 | . | 0 | -3 | -17
Cc1ccccc1NC(=O)c1ccc(N/N=C/c2ccccc2O)c([N+](=O)[O-])c1 | 1 | 9 | 17 | -1 | -4 | 14
Oc1ccc(N=Nc2ccc3c(c2)OCCO3)c2ncccc12 | -2 | 6 | 79* | -1 | -7 | 68*
CCCNC(=O)N1CCC(Cc2ccccc2)CC1 | 1 | 2 | -8 | 0 | -2 | 9
N#Cc1cc(Oc2cccc3cccnc23)c(-n2nnc3ccccc32)cc1C#N | -3 | -2 | . | 0 | -6 | 57*
CC(C)CC(N)c1csc(NC(=O)NCCc2ccccc2)n1 (centres undefined) | 0 | -2 | 18 | -4 | . | .
CN(C)CCCN1C(=O)c2cccc3c(Br)ccc(c23)C1=O | 1 | 0 | 15 | 1 | -5 | 42
CC(/C=N/NC(=O)c1ccccc1F)c1ccccc1 (centres undefined) | -3 | -6 | -25 | -1 | 0 | -13
Cc1cc(NC(=O)CSc2nc(-c3ccc(Br)cc3)nc3c2c(=O)n(C)c(=O)n3C)no1 | . | . | -10 | 0 | -1 | -11
CN(C)CCNc1c2c(c(C#N)c3nc4ccccc4n13)CCCC2 | -1 | 7 | 10 | 2 | -4 | 62*
CCN(CC)S(=O)(=O)c1cc([N+](=O)[O-])ccc1NNC(=O)Nc1ccc(Cl)c(Cl)c1 | -1 | 4 | -66 | 1 | -3 | 60*
CN1CCC(N(C)C(=O)c2ccccc2Nc2ccc(SC(F)F)cc2)CC1 | -1 | 6 | . | -3 | -1 | 59*
COc1ccc(OC)c(C2=Nn3c(nnc3-c3cc(OC)c(OC)c(OC)c3)SC2)c1 | 0 | -1 | . | 5 | 5 | 37
COCCNC(=O)c1cn(C(C)c2ccccc2F)nn1 (centres undefined) | -1 | -2 | . | . | -4 | -2
SMILES | PG9 binder | NR1D1 modulator | TAG inh | iPSC survival up | MIN6 prolif | T cruzi inh
c1ccc(-c2nc(-n3nc4ccccc4n3)nc3ccccc23)cc1 | 0 | 2 | 27 | -1 | -6 | 29
CCC(C)c1ccc(S(=O)(=O)Nc2cccnc2)cc1 (centres undefined) | 0 | 1 | . | 0 | 5 | 0
Clc1ccc(C2[C@H]3CN(Cc4cccnc4)[C@H](c4ccccc4)C34CC2(c2ccccc2)C4)cn1 (some centres undefined) | 1 | -2 | . | . | -8 | 56*
C=CCn1c(=O)c(C(=O)NC2CC2)c(O)c2cc(OC)c(OC)cc21 | 6 | 20 | . | 0 | -5 | -17
CN(C)NC1=CC(=[N+]2CCCC2)CC(C)(C)C1 | -1 | 2 | 1 | -1 | -1 | 3
CC(C)CCNC(=O)C(c1ccc(O)cc1)N(Cc1cccs1)C(=O)C1COc2ccccc2O1 (centres undefined) | -2 | 2 | 9 | 1 | 0 | 64*
COc1ccc(/C(N)=N/OC(=O)c2ccc3c(c2)OCO3)cc1OC | -1 | -3 | . | -2 | -3 | 57*
CNc1cc(CS(=O)c2ccccc2)nc(-c2ccccc2)n1 (centres undefined) | -4 | 1 | -21 | 0 | 0 | -11
O=c1c(Cl)c(N2CCN(c3ccc(F)cc3)CC2)cnn1C12CC3CC(CC(C3)C1)C2 | -1 | -4 | . | 1 | -1 | 63*
C[C@H]1CN([C@@H](C)CO)C(=O)CCCn2nncc2CO[C@@H]1CN(C)C(=O)Nc1ccc(N2CCCCC2)cc1 | -2 | 1 | 10 | -2 | . | .
CCN(CC)CCn1c(=N)n(CCOc2ccccc2)c2ccccc21 | 0 | -2 | . | -6 | -5 | 69*
Cc1noc(C)c1COc1ccc(C(=O)NCCc2ccc(S(N)(=O)=O)cc2)cc1 | -2 | -7 | -4 | 0 | -4 | -4
CCN1C(=O)/C(=C/C=C2\C=CN(CC)c3ccccc32)SC1=S | -14 | 2 | . | -4 | . | 8
Cc1nn(-c2ccccc2)c(C)c1/C=N/NC(=O)c1cc(-c2ccccc2)n[nH]1 | -2 | 5 | 56* | -1 | -3 | -7
O=C(Nc1ccc(-c2nc3ccccc3o2)cc1)c1ccc2c(c1)OCO2 | 2 | 0 | . | 0 | -4 | -31
CCOc1c(Cl)cc(CNc2ccc(N3CCCC3)cc2)cc1OC | -1 | 6 | 60* | 5 | . | 63*
COc1cc(C(=O)NNC(=S)NC(=O)c2ccc(F)cc2)cc(OC)c1OC | 1 | -2 | -2 | 1 | -1 | 65*
Cc1cc(OCCCn2ccnc2)ccc1C(C)C | 1 | 2 | . | -1 | 0 | 74*
CCCCc1ccc(NC(=S)NCc2cccc(OC)c2)cc1 | 1 | -6 | . | -4 | -6 | 56*
O=C(Nc1cccc(O)c1)c1cccc(S(=O)(=O)N2CCCCCC2)c1 | 1 | 0 | . | 0 | -1 | -6
CSc1nc2c(c(=O)[nH]1)CCCC2 | 1 | 2 | -21 | 5 | -1 | 5
CC(=O)N/N=C/c1cc([N+](=O)[O-])ccc1OCCOc1ccccc1 | 1 | -6 | . | 0 | -3 | -5
CC1CC(C)CN(C(=O)c2ccc3c(c2NCCO)C(=O)c2ccccc2C3=O)C1 (centres undefined) | -12 | 4 | 127* | 3 | 0 | 5
COc1ccc(NC(=O)C23CC4CC(C2)CC(n2cnc(Br)n2)(C4)C3)cc1OC | 1 | 2 | . | -2 | 2 | 6
O=c1c2ccccc2[nH]c(=S)n1CCCN1CCC(Cc2ccccc2)CC1 | 0 | -3 | . | 0 | -5 | 56*
